# Experimental data taken from PMC13487472 (Blood, 2026).
# System: ALL-SIL
# Experiment: CTG assay in ALL-SIL
# Assay type: cell-based
# Conditions: ABL-fusion-positive cell line, 72 hrs
# Procedure, shortened: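 After 72 h, an equal volume of CellTiter-Glo was added and luminescence read as an ATP-based proxy for cell number. Signals were normalised to DMSO controls; triplicates; LC50 fitted with a 4-parameter dose-response model.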
smiles,measurement,value
Cc1nc(Nc2ncc(C(=O)Nc3c(C)cccc3Cl)s2)cc(N2CCN(CCO)CC2)n1 [dasatinib],Cytotoxicity in ALL-SIL,highly sensitive
